Experimental data gathered from unrelated publications.
Compare with care: the assays were run in different laboratories.
Target: Receptor tyrosine-protein kinase erbB-2 (ERBB2, Homo sapiens, UniProt P04626)

SMILES	observed	mode	method	tested at	measurement	value
Oc1ccc(-c2nc(-c3ccncc3)c(-c3ccc(F)cc3)[nH]2)cc1	cell-free assay			0.5 µM	remaining signal	95.5%
CCCCNc1ncc2c(-c3ccc(F)cc3)nn(C[C@H]3CC[C@H](N)CC3)c2n1	target engagement in cells	inhibitor	chemoproteomics	20 mM	inhibition	77.8%
Cc1ccc(C(=O)Nc2ccc(CN3CCN(C)CC3)c(C(F)(F)F)c2)cc1C#Cc1cnc2cccnn12	enzyme activity	inhibitor		23.5 nM	remaining activity	44%
CC(C)(C)c1nc(-c2cccc(NS(=O)(=O)c3c(F)cccc3F)c2F)c(-c2ccnc(N)n2)s1	enzyme activity	inhibitor	radiometric	1 µM	remaining activity	96%
N#Cc1ccc(Nc2ccc3[nH]c(=O)[nH]c3c2)c(Cl)c1	cell-free assay		competition with immobilised ligand	1 µM	remaining binding	100%
Nc1ncnc2occ(-c3ccc(NC(=O)Nc4cc(C(F)(F)F)ccc4F)cc3)c12	cell-free assay	inhibitor		20 µM	remaining signal	0%
COc1cc2ncnc(Nc3ccc(Oc4ccccc4)cc3C)c2cc1OC	enzyme activity	inhibitor		1 µM	inhibition	55%
CS(=O)(=O)N1CCCC(NC(=O)[C@H](CCC2CCCCC2)NC(=O)c2ccc(CNc3ncnc4c3nnn4-c3ccccc3)cc2)C1 (some centres unmarked)	cell-free assay		competition with immobilised ligand	0.1 µM	remaining binding	100%
COc1cc2c(N3CCN(C(=O)Nc4ccc(OC(C)C)cc4)CC3)ncnc2cc1OCCCN1CCCCC1	cell-free assay			0.5 µM	remaining signal	104%
Cc1cnc(NC2CCOCC2)nc1-n1cnc(C(=O)NC(CN)c2cc(F)cc(Cl)c2)c1 (centres unmarked)	enzyme activity	inhibitor	radiometric	1 µM	remaining activity	100%
COc1ccc2c(c1)O[C@@H](c1ccc(OC)c(OC)c1)C[C@H]2NC(=O)C1(c2ccc3c(c2)OC(F)(F)O3)CC1	cell-free assay		competition with immobilised ligand	1 µM	remaining binding	75%
CC/C(=N\NC(=O)NCc1cccc(O)c1)c1ccc(O)c(C)c1O	enzyme activity	inhibitor		0.1 µM	inhibition	0.8%
Cn1nc(C(F)(F)F)cc1-c1cnc(N2CCc3cc(S(=O)(=O)Nc4c(F)cc(Cl)cc4F)cc(N4CCCC4=O)c32)nc1	cell-free assay		competition with immobilised ligand	1 µM	remaining binding	79%
Nc1nc(Nc2ccc(S(N)(=O)=O)cc2)nn1C(=O)c1c(F)cccc1F	cell-free assay			0.5 µM	remaining signal	91.1%
NS(=O)(=O)c1cc(NC(=O)C2(c3ccccc3Cl)CC2)ccc1Oc1cccc(Cl)c1	cell-free assay		competition with immobilised ligand	1 µM	remaining binding	49%
N#CCCc1ccc2c(c1)-c1[nH]c3ccc([N+](=O)[O-])cc3c1CC(=O)N2	cell-free assay			0.5 µM	remaining signal	98.6%
COc1cc(Cl)c(C(=O)N[C@@H](CN[C@H]2CC[C@@H](N)CC2)Cc2ccc(C#N)cc2)cc1-c1ccc(CN[C@H](C)c2ccc(C)cc2)o1	enzyme activity	inhibitor		1 µM	remaining activity	91%
